Bioassay records as filed in PubChem.
bIAP act – bovine intestinal alkaline phosphatase activators, primary screen, biochemical, bovine IAP, CDP-star luminescence; purified bovine IAP, 30 min; hits give high values; fold of DMSO-control signal, blank-subtracted; activation factor at 20 µM; actives 0.17% (n = 200,000); AID 1016, 2008;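 active means activation factor of 2 or more at 20 µM, a signal rise over negative controls twice the positive control's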
bIAP inh – bovine intestinal alkaline phosphatase inhibitors, primary screen, selectivity assay for TNAP inhibitor project, biochemical, bovine IAP, CDP-star luminescence; purified bovine IAP, 30 min; alkaline phosphatase, intestinal [Bos taurus]; inhibition, % at 20 µM; 190,000 tested, under 10 active;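 active means over 50% inhibition of intestinal alkaline phosphatase at 20 µM in the single-dose screen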
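Assay system: bovine IAP enzyme; medium: DEA buffer 100 mM, pH 9.8, with MgCl2 1.0 mM, ZnCl2 0.02 mM; doses: 20 µM single dose; incubation: enzyme reaction for 30 min at room temperature; detection: CDP-star luminescence signal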
mIAP block – inhibitors of mouse IAP, primary screen, biochemical, luminescence, uHTS. inhibition, % at 10 µM. actives 0.2% (n = 330,000). intestinal alkaline phosphatase [Mus musculus]. purified mouse IAP, CDP-Star luminescence, 30 min;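 active means inhibition of at least 40% at 10 µM in the primary screen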
mIAP activ – activators of mouse IAP, primary screen, biochemical, luminescence, uHTS; muIAP, CDP-Star luminescence, 30 min; hits give high values; 1 = vehicle-only enzyme signal, 0 = enzyme-free wells; activation factor at 10 µM; actives 0.24% (n = 330,000); AID 2805, 2010;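 active means activation factor of at least 2 at 20 µM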
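Assay system: mouse IAP enzyme; reagent: chemiluminescent substrate CDP-Star; dosing: test compounds delivered from DMSO solution; schedule: 30 min at room temperature; measured by: luminescence from enzymatic CDP-Star hydrolysis; controls: DMSO-only wells and no-enzyme negative control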
hIAP activ – human IAP activators, primary screen, biochemical, luminescence, uHTS; activation factor at 10 µM; Intestinal-type alkaline phosphatase (Homo sapiens), P09923; purified human IAP, CDP-Star luminescence, 30 min; hits give high values; 1 = vehicle-only enzyme, 0 = enzyme-free background; actives 0.16% (n = 330,000);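 active means activation factor of the enzyme at least 2-fold when tested at 20 µM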
Target sequence (P09923 whole entry, looked up): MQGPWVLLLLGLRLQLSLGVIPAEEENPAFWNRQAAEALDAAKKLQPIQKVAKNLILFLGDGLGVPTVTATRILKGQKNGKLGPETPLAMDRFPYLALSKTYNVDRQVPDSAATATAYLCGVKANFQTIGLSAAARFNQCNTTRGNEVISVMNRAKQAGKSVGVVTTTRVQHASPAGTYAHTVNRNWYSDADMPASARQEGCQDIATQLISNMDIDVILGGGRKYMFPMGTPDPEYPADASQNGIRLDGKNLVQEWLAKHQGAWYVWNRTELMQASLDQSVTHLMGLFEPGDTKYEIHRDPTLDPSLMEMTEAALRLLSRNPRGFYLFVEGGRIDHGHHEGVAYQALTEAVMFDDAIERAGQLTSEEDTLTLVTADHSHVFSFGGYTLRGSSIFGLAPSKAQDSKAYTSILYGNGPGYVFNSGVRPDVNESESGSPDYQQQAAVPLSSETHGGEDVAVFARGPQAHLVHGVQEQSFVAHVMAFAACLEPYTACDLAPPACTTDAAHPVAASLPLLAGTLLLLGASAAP
hIAP block – human IAP inhibitors, primary screen, biochemical, luminescence, uHTS. Intestinal-type alkaline phosphatase (Homo sapiens), P09923. purified IAP, CDP-Star luminescence, 30 min. inhibition, % at 10 µM. actives 0.12% (n = 330,000);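 active means inhibition reaching a set limit with compound at 10 µM in the primary screen, cut at about 35% in these data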
hIAP act confirm – human IAP activators, confirmation, biochemical, luminescence, single concentration, uHTS hits | shares compounds with hIAP activ | purified IAP, CDP-Star luminescence, 30 min; hits give low values | activation (%Activity, negative = activation), % at 8.3 µM | actives 10% (n = 880);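 active means at least twofold enzyme activation in any of six single-dose repeats, which the averaged readout prints as negative percent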
mIAP inh confirm – inhibitors of mouse IAP, confirmation, biochemical, luminescence, single concentration. shares compounds with mIAP block. purified mouse IAP, CDP-Star luminescence, 30 min. inhibition, % at 10 µM. actives 4.7% (n = 11,000);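 active means inhibition of at least 40% at 10 µM in either of the two replicates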
Large screens that a line does not name were inactive (follow-up assays come after a bar, where shown). In the library only some 0.77% were active in any assay of this set; here they are far more common.

COc1ccccc1CN1CCC(n2nccc2NC(=O)CCCc2ccccc2)CC1	mIAP activ 2, hIAP activ 3.3 (no result: bIAP act, bIAP inh) | hIAP act confirm -112 | mIAP inh confirm inactive
Cc1cccc(C)c1NC(=O)Cn1cc(C=O)c2ccccc21	none (no result: bIAP act, bIAP inh)
O=C(NN1C(=O)/C(=C/c2ccc(O)cc2)SC1=S)c1cccc(O)c1	hIAP block 37 (no result: bIAP act, bIAP inh) | hIAP act confirm inactive
Cc1ccc2c(c1)Oc1ccc([N+](=O)[O-])cc1C(=O)N2	hIAP activ 2.37 | hIAP act confirm inactive
CS(=O)(=O)c1nc([N+](=O)[O-])nn1CCCc1ccccc1	none (no result: bIAP act, bIAP inh)
COCCOc1cc(NC(=O)CS(=O)(=O)CC(=O)N(C)C)c(Cl)cc1Cl	none
CN(Cc1cnn(C)c1)C(=O)C1CCC(=O)N(Cc2cccc(F)c2)C1 (centres undefined)	hIAP block 45 (no result: bIAP act, bIAP inh) | hIAP act confirm inactive
CC(=O)Nc1cccc(-c2csc(Nc3ccccn3)n2)c1	hIAP activ 2.2 | hIAP act confirm -94
Cc1ccc(C)c(NC(=O)CCC(=O)N/N=C/c2ccc[nH]2)c1	none
O=C(NNC(=S)NC(=O)c1ccccc1[N+](=O)[O-])c1ccccc1O	hIAP activ 2.35 | hIAP act confirm inactive
COc1cc(NC(=O)C2CCC(CNc3c(N4CCC(C)CC4)c(=O)c3=O)CC2)cc(OC)c1 (centres undefined)	none
O=C1/C(=C/c2ccc(O)c(O)c2)Oc2cc(O)ccc21	mIAP block 59, hIAP block 96 (no result: bIAP act, bIAP inh) | hIAP act confirm inactive | mIAP inh confirm 69
O=C(NCc1ccccc1)NC12CC3CC(CC(C3)C1)C2	none (no result: bIAP act, bIAP inh)
C#CCOCCOCCOCCNc1nc(N2CCN(C(=O)CCCCCCCCCCNC(=O)[C@H](CO)n3cc(CCCSC)nn3)CC2)nc(N2CCN(C(=O)CCCCCCCCCCNC(=O)[C@H](CO)n3cc(CCCSC)nn3)CC2)n1	none (no result: bIAP act, bIAP inh)
C[C@H](CO)N1C[C@H](C)[C@@H](CN(C)Cc2ccc(C(=O)O)cc2)Oc2ccc(NS(C)(=O)=O)cc2C1=O	none (no result: bIAP act, bIAP inh)
Cc1cccn2c(=O)c3cc(C(=O)NC4CCCC4)c(=N)n(C4CCCCC4)c3nc12	hIAP block 36 (no result: bIAP act, bIAP inh) | hIAP act confirm -122
Cc1ccc(CNC(=O)Nc2ccc3c(c2)N(C)C(=O)CS3)cc1	mIAP activ 2.1
CCC(CC)NC(=O)c1ccc2nc[nH]c2c1	none
COc1cc(OC)c(OC)cc1/C=N/n1c(-c2n[nH]c3c2CCC3)n[nH]c1=S	hIAP activ 2.1 (no result: bIAP act, bIAP inh) | hIAP act confirm inactive
CN1C(=O)C(=O)/C(=C(/O)c2ccc(Br)cc2)C1c1ccc(Cl)cc1 (centres undefined)	hIAP block 41 (no result: bIAP act, bIAP inh) | hIAP act confirm inactive
O=c1ccc2cc(O)c(O)cc2o1	hIAP block 40.3 | hIAP act confirm inactive
CCS(=O)(=O)c1nc(S(=O)(=O)c2ccc(Cl)cc2)c(N2CCC(O)CC2)s1	none (no result: bIAP act, bIAP inh)
O=C(CNS(=O)(=O)c1ccc([N+](=O)[O-])cc1)N/N=C\c1ccc(O)cc1	none (no result: bIAP act, bIAP inh)
Cc1cc(OCC(=O)NCCc2ccc(S(N)(=O)=O)cc2)c2c(C)c(C)c(=O)oc2c1	none (no result: bIAP act, bIAP inh)
COc1cccc(NC(=O)Nc2ccc(C(C)(C)C)cc2)c1	mIAP activ 4.4 | mIAP inh confirm inactive
Cc1ccc(Cl)c(NC(=O)COC(=O)c2nn(-c3ccccc3)cc2O)c1Cl	none (no result: bIAP act, bIAP inh)
COc1ccccc1/C=C/CN1CCC(n2nccc2NC(=O)CCc2ccccc2)CC1	mIAP activ 2.5, hIAP activ 3.3 (no result: bIAP act, bIAP inh) | hIAP act confirm inactive | mIAP inh confirm inactive
Brc1ccc(COn2ccnc2)cc1	none (no result: mIAP block, mIAP activ, hIAP activ, hIAP block)
COC(=O)c1cccc(NC(=S)NCCC2=CCCCC2)c1	none
c1ccc(-c2cccc(-c3ccccn3)n2)nc1	hIAP activ 2.1 | hIAP act confirm -113
